Results as given in ChEMBL document CHEMBL4130377 (Eur J Med Chem, 2017).
The source made the active and inactive calls. No cut-off for these calls is given here.

What was measured:
Mus musculus [1] = experiment: Anorectic activity in overnight fasted ICR mouse assessed as reduction in cumulative food intake at 1000 nmol/kg, ip measured up to 8 hrs post dose
Mus musculus [2] = experiment: Body weight lowering effect in ICR mouse assessed as cumulative changes in body weight at 1000 nmol/kg, ip administered every other day for 2 weeks; assay type: functional, organism-based
Glucagon receptor = Glucagon receptor (Homo sapiens, UniProt P47871); experiment: Agonist activity at human GCGR expressed in HEK293 cells assessed as increase in cAMP accumulation after 20 mins by HTRF assay; assay type: functional, cell-based
Mus musculus [3] = experiment: Antiobesity activity in diet-induced obese C57Bl/6 mouse model assessed as plasma triglyceride level at 3.48 mg/kg, ip administered every other day for 30 days (reference value: 0.84 +/- […]); assay type: functional, organism-based
Mus musculus [4] = experiment: Anorectic activity in overnight fasted ICR mouse assessed as reduction in cumulative food intake at 1000 nmol/kg, ip measured at <2 hrs post dose; assay type: functional, organism-based
Mus musculus [5] = experiment: Antiobesity activity in diet-induced obese C57Bl/6 mouse model assessed as serum leptin level at 3.48 mg/kg, ip administered every other day for 30 days by ELISA (reference value: 1.9 +/- 0.07 ng/ml); assay type: functional, organism-based
Summary of the method: (§1)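 Male C57Bl/6 mice were fed high-fat diet (60% kcal fat) for 12 weeks; DIO mice were ~38 g at 20 weeks. Dosing was i.p. (10 mL/kg in 0.9% saline) every other day at 9 am for 30 days, with saline controls and low-fat-diet lean mice for reference. Insulin, leptin and adiponectin were measured at study end. n=6-8 per group, means ± SD.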

Mus musculus [6] = experiment: Antiobesity activity in diet-induced obese C57Bl/6 mouse model assessed as plasma cholesterol level at 3.48 mg/kg, ip administered every other day for 30 days (reference value: 4.33 +/- […]); assay type: functional, organism-based
Mus musculus [7] = experiment: Antiobesity activity in diet-induced obese C57Bl/6 mouse model assessed as plasma insulin level at 3.48 mg/kg, ip administered every other day for 30 days by ELISA (reference value: 13.33 +/- […]); assay type: functional, organism-based
Mus musculus [8] = experiment: Anorectic activity in overnight fasted ICR mouse assessed as reduction in cumulative food intake at 1000 nmol/kg, ip measured at 2 hrs post dose; assay type: functional, organism-based
Summary of the method: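 Male ICR mice, 9 weeks old, […], then given a single i.p. dose of 1000 nmol/kg in 0.9% saline; saline-injected controls. Mice were returned to home cages with preweighed food, which was reweighed at 0.5, 1, 2, 4, 8 and 24 h. Readout is cumulative food intake, n=6-8 per group.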

Mus musculus [9] = experiment: Antiobesity activity in diet-induced obese C57Bl/6 mouse model assessed as serum adiponectin level at 3.48 mg/kg, ip administered every other day for 30 days by ELISA (reference value: 8.9 +/- 0.38 ug/ml); assay type: functional, organism-based
Summary of the method: as §1

Glucagon receptor, sequence (P47871 whole entry): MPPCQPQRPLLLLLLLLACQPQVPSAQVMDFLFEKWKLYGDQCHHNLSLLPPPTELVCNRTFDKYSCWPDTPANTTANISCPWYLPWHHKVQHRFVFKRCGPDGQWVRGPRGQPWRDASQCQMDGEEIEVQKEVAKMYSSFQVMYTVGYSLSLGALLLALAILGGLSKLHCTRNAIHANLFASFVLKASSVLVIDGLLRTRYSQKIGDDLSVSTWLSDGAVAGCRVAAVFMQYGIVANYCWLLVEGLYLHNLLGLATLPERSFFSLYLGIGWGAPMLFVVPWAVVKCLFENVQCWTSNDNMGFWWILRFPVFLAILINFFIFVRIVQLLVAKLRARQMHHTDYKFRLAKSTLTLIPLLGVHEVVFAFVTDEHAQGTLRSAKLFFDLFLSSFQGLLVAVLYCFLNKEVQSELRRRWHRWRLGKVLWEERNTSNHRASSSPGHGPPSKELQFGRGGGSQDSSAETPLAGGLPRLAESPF

Question: With `CC[C@H](C)[C@H](NC(=O)[C@H](Cc1ccccc1)NC(=O)[C@H](CCC(=O)O)NC(=O)[C@H](CCCCN)NC(=O)[C@H](C)NC(=O)[C@H](C)NC(=O)[C@H](CCC(N)=O)NC(=O)CNC(=O)[C@H](CCC(=O)O)NC(=O)[C@H](CC(C)C)NC(=O)[C@H](Cc1ccc(O)cc1)NC(=O)[C@H](CO)NC(=O)[C@H](CO)NC(=O)[C@@H](NC(=O)[C@H](CC(=O)O)NC(=O)[C@H](CO)NC(=O)[C@@H](NC(=O)[C@H](Cc1ccccc1)NC(=O)[C@@H](NC(=O)CNC(=O)[C@H](CCC(=O)O)NC(=O)[C@H](C)NC(=O)[C@@H](N)Cc1c[nH]cn1)[C@@H](C)O)[C@@H](C)O)C(C)C)C(=O)N[C@@H](C)C(=O)N[C@@H](Cc1c[nH]c2ccccc12)C(=O)N[C@@H](CC(C)C)C(=O)N[C@H](C(=O)N[C@@H](CCCCN)C(=O)NCC(=O)N[C@@H](CCCN=C(N)N)C(=O)NCC(=O)O)C(C)C` as the molecule, how does the Activity (Mus musculus [1]) read?
Answer: Active

Question: What about the Activity (Mus musculus [2]) of the same molecule?
Answer: inactive

Question: What about the EC50 (Glucagon receptor) of the same molecule?
Answer: Not Active

Question: For GLUCAGON, which Activity (Mus musculus [3]) is on record?
Answer: 1.19 mmol/L

Question: And the Activity (Mus musculus [4])?
Answer: Active

Question: And the Activity (Mus musculus [5])?
Answer: 1.79 ng/mL

Question: What about the Activity (Mus musculus [6]) of the same molecule?
Answer: 5.08 mmol/L

Question: What about the Activity (Mus musculus [7]) of the same molecule?
Answer: 8.41 ng/mL

Question: And the Activity (Mus musculus [2])?
Answer: inactive

Question: And the Activity (Mus musculus [8])?
Answer: inactive

Question: What about the Activity (Mus musculus [9]) of the same molecule?
Answer: 12.2 µg/mL
